Published values of several laboratories.
Effect on: cell growth or viability

N#Cc1ccc(-c2cc(CNc3cccc4cccnc34)on2)cc1  IC50 (Z-138; MTS; 72 h): 10.8 µM
O=C(CSc1nc2ccccc2s1)N/N=C/c1ccc(OCC(=O)Nc2cccc(Cl)c2)cc1  IC50 (Z-138; MTS; 72 h): > 100 µM
O=c1cc(OCc2cc(-c3ccc(Cl)cc3Cl)no2)c2ccccc2o1  IC50 (Z-138; MTS; 72 h): > 100 µM
Cc1ccc(CN2C(=O)C(=Nc3cccc(C)c3)c3ccccc32)cc1  IC50 (B16; MTT; 48 h): 0.44 µM
Cc1cc2c(C(=O)O)cccc2n1-c1nc2c(c(NCc3ccccc3)n1)CCCN2  IC50 (BXPC-3; 72 h): 0.7 µM
O=C(CSc1nc2ccccc2s1)N/N=C/c1ccc(OCC(=O)Nc2ccc([N+](=O)[O-])cc2)cc1  IC50 (Z-138; MTS; 72 h): 3.75 µM
c1ccc(-c2cc(CNc3cccc4cccnc34)on2)cc1  IC50 (Z-138; MTS; 72 h): 35.3 µM
O=C1Nc2ccccc2C1=Nc1cccc(Cl)c1  IC50 (B16; MTT; 48 h): > 100 µM
Cc1cc2c(C(N)=O)cccc2n1-c1nc2c(c(NCc3ccccc3)n1)CCCN2  IC50 (BXPC-3; 72 h): 0.8 µM
COc1cccc2c1C(=O)c1c(O)c3c(c(O)c1C2=O)C[C@@](O)(C(=O)CO)C[C@@H]3O[C@H]1C[C@H](N)[C@H](O)[C@H](C)O1  IC50 (BXPC-3; 96 h): 0.124 µM
Cc1ccc(CN2C(=O)C(=Nc3cccc(Cl)c3)c3ccccc32)cc1  IC50 (B16; MTT; 48 h): 1.49 µM
Cc1nc(Nc2ncc(C(=O)Nc3c(C)cccc3Cl)s2)cc(N2CC[C@H](O)C2)n1  IC50 (Granta-519; ATP luminescence; 72 h): > 10 µM
O=C1C(=Nc2ccccc2I)c2ccccc2N1Cc1ccc(Br)cc1  IC50 (B16; MTT; 48 h): 15.2 µM
O=c1[nH]cc(F)c(=O)[nH]1  IC50 (DLD-1; MTT; 72 h): 2.68 µM
COc1cc(N=C2C(=O)N(Cc3ccccc3)c3ccccc32)cc(OC)c1  IC50 (B16; MTT; 48 h): 0.57 µM
N/C(=N\O)c1ccc(-c2cc(CNc3cccc4cccnc34)on2)cc1  IC50 (Z-138; MTS; 72 h): 2.1 µM
CONC(=O)c1cccc2c1cc(C)n2-c1nc2c(c(NCc3ccccc3)n1)CCCN2  IC50 (ARP-1; 72 h): 2.1 µM
FC(F)(F)c1cc(OCc2cc(-c3ccccn3)no2)c2ccccc2n1  IC50 (Z-138; MTS; 72 h): > 100 µM
Cc1cccc(N=C2C(=O)N(Cc3cccc(Cl)c3)c3ccccc32)c1  IC50 (B16; MTT; 48 h): 6.71 µM
O=C(CSc1nc2ccccc2s1)N/N=C/c1ccc(OCC(=O)Nc2ccc(Br)cc2)cc1  IC50 (Z-138; MTS; 72 h): > 100 µM
Clc1ccc(-c2cc(CNc3cccc4cccnc34)on2)c(Cl)c1  IC50 (Z-138; MTS; 72 h): 27.9 µM
